Experimental data taken from ChEMBL document CHEMBL1629436, “Synthesis and biological evaluation of new camptothecin derivatives obtained by modification of position 20” (Bioorg Med Chem, 2010).
Active and inactive are the calls of the source. The calls are words filed in the database; no cut-off is given here.

Columns and labels:
[1] = system: A-431; test: Cytotoxicity against human A431 cells after 72 hrs by trypan blue assay; assay type: functional, cell-based; conditions: A-431, 72 h
Outline: (§1)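 A-431, HeLa and HL-60 cells at 4×10^4 per well, incubated 24 h. HeLa and A-431 then received fresh medium. Graded compound concentrations were added for a further 72 h at 37 °C, 5% CO2. Viability was counted by Trypan blue exclusion. IC50 is the concentration giving 50% reduction in cell number versus control: ≥3 independent experiments, triplicate samples, mean ± SD.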

[2] = system: HeLa; test: Cytotoxicity against human HeLa cells after 72 hrs by trypan blue assay; assay type: functional, cell-based; outline: as §1
[3] = system: HL-60; test: Cytotoxicity against human HL60 cells after 72 hrs by trypan blue assay; assay type: functional, cell-based; conditions: HL-60, 72 h; outline: as §1
[4] = system: A2C12; test: Cytotoxicity against mouse A2C12 cells after 24 to 96 hrs by MTS assay; assay type: functional, cell-based
Outline: (§2)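 Mouse transgenic lines plated at 10^3 cells/well and left 24 h to attach. Drugs diluted in medium were added for 24 or 96 h. CellTiter 96 AQueous One (MTS) reagent was then added for 1 h at 37 °C, with absorbance read at 490 nm. Each condition was run in quintuplicate, and cytotoxicity was expressed as percent of controls.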

[5] = system: yB8; test: Cytotoxicity against mouse yB8 cells after 24 to 96 hrs by MTS assay; assay type: functional, cell-based; outline: as §2
[6] = system: yD12; test: Cytotoxicity against mouse yD12 cells after 24 to 96 hrs by MTS assay; assay type: functional, cell-based; outline: as §2
[7] = species on record: Mus musculus; test: Cytotoxicity against mouse betaD10 cells after 24 to 96 hrs by MTS assay; assay type: functional, cell-based; outline: as §2
[8] = system: yA7; test: Cytotoxicity against mouse yA7 cells after 24 to 96 hrs by MTS assay; assay type: functional, cell-based; outline: as §2
[9] = system: yA3; test: Cytotoxicity against mouse yA3 cells after 24 to 96 hrs by MTS assay; assay type: functional, cell-based; outline: as §2
[10] = system: B3; test: Cytotoxicity against mouse B3 cells after 24 to 96 hrs by MTS assay; assay type: functional, cell-based; outline: as §2
[11] = species on record: Mus musculus; test: Cytotoxicity against mouse betaD5 cells after 24 to 96 hrs by MTS assay; assay type: functional, cell-based; outline: as §2
[12] = system: A2B1; test: Cytotoxicity against mouse A2B1 cells after 24 to 96 hrs by MTS assay; assay type: functional, cell-based; outline: as §2
[13] = system: Craf/Cmyc; test: Cytotoxicity against mouse Craf/Cmyc cells after 24 to 96 hrs by MTS assay; assay type: functional, cell-based; outline: as §2
[14] = system: Nucleic Acid; test: Binding affinity to salmon testes DNA by linear flow dichroism analysis; assay type: nucleic-acid assay; conditions: Salmonidae
Outline: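 Salmon testes DNA (1.9 × 10^-3 M) in ETN buffer (10 mM Tris, 10 mM NaCl, 1 mM EDTA, pH 7). Linear dichroism spectra were recorded at 25 °C over a range of [drug]/[DNA] ratios on a spectropolarimeter converted for LD.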

[15] = species on record: Bos taurus; test: Inhibition of calf thymus topoisomerase 1-mediated relaxation of supercoiled pBR322 at 100 uM after 60 mins using ethidium bromide staining by agarose gel electrophoresis
Outline: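 Supercoiled pBR322 (0.25 µg) with 2 U calf thymus topoisomerase I and test compound, 60 min at 37 °C in 20 µl reaction buffer. Stopped with SDS/bromophenol blue/glycerol plus 50 µg/mL proteinase K, 30 min at 37 °C. Run on 1% agarose at room temperature, stained with ethidium bromide 1 µg/mL in TAE, imaged under UV.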

[16] = target: DNA topoisomerase 2-alpha (Homo sapiens) (UniProt P11388); test: Inhibition of human recombinant topoisomerase 2alpha-mediated relaxation of supercoiled pBR322 at up to 100 uM after 60 mins using ethidium bromide staining by agarose gel electrophoresis
Outline: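 Supercoiled pBR322 (0.25 µg) with 1 U human recombinant topoisomerase IIα and test compound, 60 min at 37 °C in 20 µl reaction buffer. Stopped with SDS/bromophenol blue/glycerol plus 50 µg/mL proteinase K, 30 min at 37 °C. Separated on 1% agarose at room temperature, ethidium bromide stained (1 µg/mL, TAE), UV-visualized.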

[17] = Induction apoptosis in mouse Craf/Cmyc cells assessed as relative caspase activity at 10 uM/L after 2 hrs by rhodamine 110 fluorescence assay; assay type: functional
Outline: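 Cells were pretreated with compound (10 µmol/L) for 2 h. The cell-permeable caspase substrate (Asp)2-rhodamine 110 (10 µmol/L) was then added for 2 h more. Caspase cleavage releases fluorescent rhodamine 110, and the read-out was mean fluorescence.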

[18] = system: A2C12; test: Induction apoptosis in mouse A2C12 cells assessed as ROS production at 10 uM/L using DCFH-DA by flow cytometry relative to control; assay type: functional, cell-based
Outline: (§3)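 Transgenic mouse cells exposed to compound at 10 µmol/L. ROS generation was measured by flow cytometry using the probe DCFH-DA.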

[19] = system: B3; test: Induction apoptosis in mouse B3 cells assessed as ROS production at 10 uM/L using DCFH-DA by flow cytometry relative to control; assay type: functional, cell-based; outline: as §3
[20] = species on record: Mus musculus; test: Induction apoptosis in mouse betaD5 cells assessed as ROS production at 10 uM/L using DCFH-DA by flow cytometry relative to control; assay type: functional, cell-based; outline: as §3
[21] = system: Craf/Cmyc; test: Induction apoptosis in mouse Craf/Cmyc cells assessed as ROS production at 10 uM/L using DCFH-DA by flow cytometry relative to control; assay type: functional, cell-based; outline: as §3
[22] = system: yA3; test: Induction apoptosis in mouse yA3 cells assessed as ROS production at 10 uM/L using DCFH-DA by flow cytometry relative to control; assay type: functional, cell-based; outline: as §3
[23] = system: yD1; test: Induction apoptosis in mouse yD1 cells assessed as ROS production at 10 uM/L using DCFH-DA by flow cytometry relative to control; assay type: functional, cell-based; outline: as §3
[24] = species on record: Mus musculus; test: Induction apoptosis in mouse betaD10 cells assessed as ROS production at 10 uM/L using DCFH-DA by flow cytometry relative to control; assay type: functional, cell-based; outline: as §3
[25] = system: yA7; test: Induction apoptosis in mouse yA7 cells assessed as ROS production at 10 uM/L using DCFH-DA by flow cytometry relative to control; assay type: functional, cell-based; outline: as §3
[26] = system: yB8; test: Induction apoptosis in mouse yB8 cells assessed as ROS production at 10 uM/L using DCFH-DA by flow cytometry relative to control; assay type: functional, cell-based; outline: as §3
[27] = system: yD12; test: Induction apoptosis in mouse yD12 cells assessed as ROS production at 10 uM/L using DCFH-DA by flow cytometry relative to control; assay type: functional, cell-based; outline: as §3
[28] = system: HUVEC; test: Antiangiogenic activity in HUVEC cocultured with human PaSMC assessed as reduction of total tube length at 125 nM after 72 hrs; assay type: functional; set-up: scale not given: the % may be the effect or the level left
Outline: (§4)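 Primary HUVEC (passage 5, retrovirally labelled with RFP) and pulmonary artery vSMC (passage 5) co-seeded at 5×10^4 PaSMC plus 10×10^3 HUVEC per well in EGM-2, briefly spun at 200 g, attached 3 h. Compounds were then added at final 2–200 nM, two replicates per concentration. Networks formed over 72 h at 37 °C, 5% CO2, followed by automated imaging and image analysis of tube formation.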

[29] = system: HUVEC; test: Antiangiogenic activity in HUVEC cocultured with human PaSMC assessed as morphological changes up to 200 nM after 72 hrs; assay type: functional, cell-based; outline: as §4

DNA topoisomerase 2-alpha (Homo sapiens), sequence (P11388 whole entry): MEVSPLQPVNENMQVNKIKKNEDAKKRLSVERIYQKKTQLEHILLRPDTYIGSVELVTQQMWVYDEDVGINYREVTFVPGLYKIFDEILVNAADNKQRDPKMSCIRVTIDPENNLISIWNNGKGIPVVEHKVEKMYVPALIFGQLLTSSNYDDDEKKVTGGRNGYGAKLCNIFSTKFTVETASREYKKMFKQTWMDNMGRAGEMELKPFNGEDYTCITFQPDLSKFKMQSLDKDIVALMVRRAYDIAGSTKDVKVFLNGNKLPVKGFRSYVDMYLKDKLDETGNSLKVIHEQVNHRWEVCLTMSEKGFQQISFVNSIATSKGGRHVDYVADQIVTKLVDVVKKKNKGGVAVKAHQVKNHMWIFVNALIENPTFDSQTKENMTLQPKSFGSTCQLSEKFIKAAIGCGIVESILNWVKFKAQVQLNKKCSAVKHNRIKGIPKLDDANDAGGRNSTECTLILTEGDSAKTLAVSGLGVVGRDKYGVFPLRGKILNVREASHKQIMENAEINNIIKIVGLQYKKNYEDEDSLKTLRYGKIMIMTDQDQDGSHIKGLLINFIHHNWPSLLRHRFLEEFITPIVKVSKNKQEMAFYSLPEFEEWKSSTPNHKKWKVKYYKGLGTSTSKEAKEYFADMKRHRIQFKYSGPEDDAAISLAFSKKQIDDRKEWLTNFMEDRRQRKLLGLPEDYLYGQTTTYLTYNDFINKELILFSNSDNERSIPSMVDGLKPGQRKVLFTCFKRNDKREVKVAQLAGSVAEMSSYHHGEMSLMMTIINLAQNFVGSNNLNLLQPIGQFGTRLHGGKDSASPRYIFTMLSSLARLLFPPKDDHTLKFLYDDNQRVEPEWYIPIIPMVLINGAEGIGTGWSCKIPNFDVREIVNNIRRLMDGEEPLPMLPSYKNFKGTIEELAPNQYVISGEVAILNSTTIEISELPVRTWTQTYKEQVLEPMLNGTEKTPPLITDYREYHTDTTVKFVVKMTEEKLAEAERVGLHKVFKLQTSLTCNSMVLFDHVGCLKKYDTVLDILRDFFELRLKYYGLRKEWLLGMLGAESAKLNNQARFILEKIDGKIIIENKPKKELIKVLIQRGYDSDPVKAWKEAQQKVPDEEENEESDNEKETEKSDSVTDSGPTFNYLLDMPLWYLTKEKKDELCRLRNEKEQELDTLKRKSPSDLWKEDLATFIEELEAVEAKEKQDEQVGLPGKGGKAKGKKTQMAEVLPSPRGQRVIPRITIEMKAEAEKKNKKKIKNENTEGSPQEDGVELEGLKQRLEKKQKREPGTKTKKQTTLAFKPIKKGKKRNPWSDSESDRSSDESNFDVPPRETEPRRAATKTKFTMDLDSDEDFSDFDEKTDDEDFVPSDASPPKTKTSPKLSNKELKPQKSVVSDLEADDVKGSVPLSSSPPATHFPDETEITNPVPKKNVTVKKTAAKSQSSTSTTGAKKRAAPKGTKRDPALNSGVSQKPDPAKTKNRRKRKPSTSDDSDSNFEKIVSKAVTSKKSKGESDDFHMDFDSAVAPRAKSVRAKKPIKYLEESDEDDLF

| SMILES | IC50 [1] | IC50 [2] | IC50 [3] | Activity [4] | Activity [5] | Activity [6] | Activity [7] | Activity [8] | Activity [9] | Activity [10] | Activity [11] | Activity [12] | Activity [13] | Activity [14] | Activity [15] | Activity [16] | Activity [18] | Activity [19] | Activity [20] | Activity [21] | further results |
| --- | --- | --- | --- | --- | --- | --- | --- | --- | --- | --- | --- | --- | --- | --- | --- | --- | --- | --- | --- | --- | --- |
| CC[C@@]1(OC(=O)NCCNC(=O)CCCCCCCCC(=O)NCCNC(=O)O[C@]2(CC)C(=O)OCc3c2cc2n(c3=O)Cc3cc4ccccc4nc3-2)C(=O)OCc2c1cc1n(c2=O)Cc2cc3ccccc3nc2-1 | 80 nM | 300 nM | 420 nM | Active | Active | Active | Active | Active | Active | Active | Active | Active | Active | inactive | inactive | inactive | Active | Active | Active | Active | fold change (FC) [17]: 8; Activity [22]: Active; Activity [23]: Active |
| CC[C@@]1(OC(=O)NCCNC(=O)CCCSSCCCC(=O)NCCNC(=O)O[C@]2(CC)C(=O)OCc3c2cc2n(c3=O)Cc3cc4ccccc4nc3-2)C(=O)OCc2c1cc1n(c2=O)Cc2cc3ccccc3nc2-1 | 30 nM | 170 nM | 290 nM | Active | Active | Active | Active | Active | Active | Active | Active | Active | Active | inactive | inactive | inactive | Active | Active | Active | Active | Activity [24]: Active; Activity [22]: Active; Activity [25]: Active; Activity [26]: Active; Activity [23]: Active; Activity [27]: Active; Activity [28]: 50%; Activity [29]: inactive |
